27 molecules from ChEMBL document CHEMBL4627400, “Discovery of Dihydropyrrolo[1,2-a]pyrazin-3(4H)-one-Based Second-Generation GluN2C- and GluN2D-Selective Positive Allosteric Modulators (PAMs) of the N-Methyl-d-Aspartate (NMDA) Receptor” (J Med Chem, 2020) can be followed below.

In data set [1] the target is Ionotropic glutamate receptor NMDA 1/2D (Rattus norvegicus) (UniProt P35439+Q62645). Briefly: Positive allosteric modulation of recombinant rat GluN1a/GluN2D receptor expressed in Xenopus laevis oocytes assessed as increase in glycine/L-glutamate-induced channel current at 30 uM by two-electrode voltage clamp method relative to control. The class given is cell-based. In outline:
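Oocytes expressing rat GluN1/GluN2C or GluN2D, held at −40 mV in HEPES-buffered Ba2+ solution, pH 7.4, 23 °C. […] Current given as percent of agonist-alone response. […] Doubling concentration is the concentration giving 2-fold response; reported as […] log. 6–19 oocytes from 2–3 frogs.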

Data set [2] addresses Glutamate NMDA receptor; Grin1/Grin2b (Rattus norvegicus, UniProt P35439+Q00960). Briefly: Positive allosteric modulation of recombinant rat GluN1a/GluN2B receptor expressed in Xenopus laevis oocytes assessed as increase in glycine/L-glutamate-induced channel current at 10 to 30 uM by two-electrode voltage clamp method relative to control. It counts as cell-based. In outline: (§1)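 TEVC at −40 mV, 23 °C, in 90 NaCl/1 KCl/0.5 BaCl/0.005 EDTA/10 HEPES (mM), pH 7.4. Oocytes expressed rat GluN1/GluN2A or GluN1/GluN2B. […] Some GluN2A oocytes were BAPTA-loaded. 4–17 oocytes from 1–3 frogs.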

The target of data set [3] is Glutamate NMDA receptor; Grin1/Grin2c (Rattus norvegicus) (UniProt P35439+Q00961). The data set can be described thus: Positive allosteric modulation of recombinant rat GluN1a/GluN2C receptor expressed in Xenopus laevis oocytes assessed as increase in glycine/L-glutamate-induced channel current at 30 uM by two-electrode voltage clamp method relative to control. The class given is cell-based. Put shortly: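 Oocytes expressing rat GluN1/GluN2C or GluN2D, held at −40 mV in HEPES-buffered Ba2+ solution, pH 7.4, 23 °C. Current given as percent of agonist-alone response. Doubling concentration is the concentration giving 2-fold response; reported as […] log. 6–19 oocytes from 2–3 frogs.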

The target of data set [4] is Glutamate NMDA receptor; Grin1/Grin2a (Rattus norvegicus, UniProt P35439+Q00959). The data set can be described thus: Positive allosteric modulation of recombinant rat GluN1a/GluN2A receptor expressed in Xenopus laevis oocytes assessed as increase in glycine/L-glutamate-induced channel current at 10 to 30 uM by two-electrode voltage clamp method relative to control. The class given is cell-based. In outline: as §1

The target of data set [5] is Ionotropic glutamate receptor NMDA 1/2D (Rattus norvegicus, UniProt P35439+Q62645).
Data set [6] has as its target Glutamate NMDA receptor; Grin1/Grin2c (Rattus norvegicus, UniProt P35439+Q00961).

Sequence of Glutamate NMDA receptor; Grin1/Grin2b (Q00960 whole entry, other chains not shown): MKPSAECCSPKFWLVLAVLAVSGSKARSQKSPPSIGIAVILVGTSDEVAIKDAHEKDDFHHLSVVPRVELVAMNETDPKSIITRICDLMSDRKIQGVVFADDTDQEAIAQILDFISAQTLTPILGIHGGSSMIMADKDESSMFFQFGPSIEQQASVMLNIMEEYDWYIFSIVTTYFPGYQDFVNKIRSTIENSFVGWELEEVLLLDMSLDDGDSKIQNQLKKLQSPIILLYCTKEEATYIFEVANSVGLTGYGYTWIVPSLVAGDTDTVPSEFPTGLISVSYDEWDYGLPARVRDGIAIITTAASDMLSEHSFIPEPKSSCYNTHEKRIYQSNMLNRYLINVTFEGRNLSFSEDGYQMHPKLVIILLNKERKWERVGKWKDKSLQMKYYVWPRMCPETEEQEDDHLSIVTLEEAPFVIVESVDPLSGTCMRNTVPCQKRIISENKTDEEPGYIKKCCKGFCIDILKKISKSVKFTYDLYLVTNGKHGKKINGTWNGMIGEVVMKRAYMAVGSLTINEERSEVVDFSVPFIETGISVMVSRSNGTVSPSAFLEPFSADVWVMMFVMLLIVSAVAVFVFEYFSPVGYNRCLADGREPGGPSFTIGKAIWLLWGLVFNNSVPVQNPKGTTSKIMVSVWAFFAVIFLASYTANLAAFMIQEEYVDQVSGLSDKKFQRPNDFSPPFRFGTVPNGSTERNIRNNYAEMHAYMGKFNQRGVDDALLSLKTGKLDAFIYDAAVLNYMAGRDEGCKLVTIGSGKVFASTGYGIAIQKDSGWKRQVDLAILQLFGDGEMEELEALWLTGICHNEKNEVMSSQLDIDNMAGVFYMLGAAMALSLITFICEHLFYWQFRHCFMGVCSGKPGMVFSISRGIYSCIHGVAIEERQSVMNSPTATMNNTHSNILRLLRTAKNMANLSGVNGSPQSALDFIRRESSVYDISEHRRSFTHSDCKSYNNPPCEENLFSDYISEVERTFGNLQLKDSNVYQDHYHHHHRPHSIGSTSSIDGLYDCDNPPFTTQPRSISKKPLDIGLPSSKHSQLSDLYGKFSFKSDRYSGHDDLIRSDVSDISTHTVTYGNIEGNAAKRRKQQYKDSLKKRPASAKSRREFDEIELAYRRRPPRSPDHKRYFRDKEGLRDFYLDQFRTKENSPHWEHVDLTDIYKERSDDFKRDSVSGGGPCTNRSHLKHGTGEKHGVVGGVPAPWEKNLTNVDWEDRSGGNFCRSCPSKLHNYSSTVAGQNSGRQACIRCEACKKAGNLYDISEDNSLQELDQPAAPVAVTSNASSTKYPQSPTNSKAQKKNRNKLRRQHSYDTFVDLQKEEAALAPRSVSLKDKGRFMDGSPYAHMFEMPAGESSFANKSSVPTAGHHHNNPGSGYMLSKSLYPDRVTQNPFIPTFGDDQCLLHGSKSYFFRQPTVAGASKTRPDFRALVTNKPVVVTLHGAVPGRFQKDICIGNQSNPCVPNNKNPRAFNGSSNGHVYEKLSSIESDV
Sequence of Glutamate NMDA receptor; Grin1/Grin2a (Q00959 whole entry, other chains not shown): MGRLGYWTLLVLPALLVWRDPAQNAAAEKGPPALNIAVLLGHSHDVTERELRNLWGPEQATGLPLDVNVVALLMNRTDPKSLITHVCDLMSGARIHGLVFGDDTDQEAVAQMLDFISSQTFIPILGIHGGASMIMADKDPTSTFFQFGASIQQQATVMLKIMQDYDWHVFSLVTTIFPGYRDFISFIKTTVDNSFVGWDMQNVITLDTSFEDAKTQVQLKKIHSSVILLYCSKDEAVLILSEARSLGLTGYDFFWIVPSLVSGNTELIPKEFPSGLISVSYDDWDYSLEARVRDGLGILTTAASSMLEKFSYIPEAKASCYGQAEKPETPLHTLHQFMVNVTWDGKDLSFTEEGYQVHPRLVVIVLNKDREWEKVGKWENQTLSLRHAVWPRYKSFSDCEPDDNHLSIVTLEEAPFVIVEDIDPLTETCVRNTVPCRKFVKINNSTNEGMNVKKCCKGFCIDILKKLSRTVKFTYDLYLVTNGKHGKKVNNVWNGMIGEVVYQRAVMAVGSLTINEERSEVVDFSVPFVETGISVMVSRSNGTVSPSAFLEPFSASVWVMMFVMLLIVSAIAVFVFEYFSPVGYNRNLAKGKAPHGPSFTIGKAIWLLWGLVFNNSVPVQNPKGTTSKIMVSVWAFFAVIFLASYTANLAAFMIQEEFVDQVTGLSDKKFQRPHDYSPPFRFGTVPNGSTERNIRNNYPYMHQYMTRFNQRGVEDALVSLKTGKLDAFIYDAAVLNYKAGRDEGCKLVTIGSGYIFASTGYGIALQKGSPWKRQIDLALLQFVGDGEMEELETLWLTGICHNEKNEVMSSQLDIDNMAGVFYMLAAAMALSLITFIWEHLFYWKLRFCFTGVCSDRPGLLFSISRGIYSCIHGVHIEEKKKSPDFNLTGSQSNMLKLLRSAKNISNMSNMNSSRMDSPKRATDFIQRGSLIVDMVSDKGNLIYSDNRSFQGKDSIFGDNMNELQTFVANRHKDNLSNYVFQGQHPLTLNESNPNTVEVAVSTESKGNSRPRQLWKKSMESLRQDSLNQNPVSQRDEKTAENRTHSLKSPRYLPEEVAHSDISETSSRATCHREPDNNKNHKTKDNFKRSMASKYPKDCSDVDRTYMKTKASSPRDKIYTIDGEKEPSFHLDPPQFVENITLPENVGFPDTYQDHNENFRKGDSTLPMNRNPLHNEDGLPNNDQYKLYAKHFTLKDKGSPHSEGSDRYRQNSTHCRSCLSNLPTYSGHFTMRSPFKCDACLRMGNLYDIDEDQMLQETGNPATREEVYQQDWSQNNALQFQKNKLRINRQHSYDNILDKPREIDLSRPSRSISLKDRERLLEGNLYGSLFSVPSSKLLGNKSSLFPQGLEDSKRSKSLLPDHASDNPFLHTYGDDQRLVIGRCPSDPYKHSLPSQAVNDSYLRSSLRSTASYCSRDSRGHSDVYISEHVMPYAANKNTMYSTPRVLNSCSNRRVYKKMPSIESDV

With `COc1ccc(OCC2c3cnn(C)c3CCN2C(=O)c2cccc(Cl)c2)cc1` (stereo not given), the values for the %max in data set [1] and in data set [3] were 220% and 210%, respectively. Besides, the Activity result in data set [2] and in data set [4] was “Not Active” in each case.
For `COc1ccc(OCC2c3ccc(OC(C)C)cc3CCN2C(=O)c2cccc(Cl)c2)cc1` (stereo not given), the %max in data set [1] is 250%; in data set [3], 240%. Further, the Activity entry in data set [2] and in data set [4] was “Not Active” each time. In data set [5], this molecule gave an EC50 of 3160 nM.
With `COc1ccc(OCC2c3ccc(OC)cc3CC(=O)N2Cc2cccc(Cl)c2)cc1` (stereo not given), the %max in data set [1] is 330%; in data set [3] it was 270%. Besides, the Activity entry in data set [2] and in data set [4] was “Not Active” throughout. For the same molecule, the EC50 in data set [6] was 2000 nM; in data set [5] it was 2510 nM.
Take `COc1ccc(OCC2c3ccc(OC(C)C)cc3CC(=O)N2Cc2cccc(C(F)(F)F)c2)cc1` (stereo not given): the %max in data set [1] worked out at 310%; in data set [3], 280%. Also, the Activity result in data set [2] and in data set [4] was “Not Active” in each case. The figures for the EC50 in data set [6] and in data set [5] were 398 nM and 631 nM, respectively.
As for `COc1ccc(OCC2c3occc3CCN2C(=O)c2cccc(Cl)c2)cc1` (stereo not given), the values for the %max in data set [1] and in data set [3] were 470% and 340%, respectively. In addition, the Activity result in data set [2] and in data set [4] was “Not Active” in each case. Moreover, the figures for the EC50 in data set [6] and in data set [5] were 6310 nM and 7940 nM, respectively.
Turning to `COc1ccc(OCC2c3ccc(OC)cc3CC(=O)N2Cc2c[nH]nn2)cc1` (stereo not given), the %max is 98% in data set [1] and 110% in data set [3]. For the same molecule, the Activity result in data set [2] and in data set [4] was “Not Active” in each case.
Consider `COc1ccc(OCC2c3cc(OC)c(OC)cc3CC(=O)N2Cc2cccc(Cl)c2)cc1` (stereo not given), for which the %max was found to be 340% in data set [1] and 270% in data set [3]. The Activity result in data set [2] and in data set [4] was “Not Active” each time. Also, the concentration for a half-maximal effect (EC50) was 5010 nM in data set [6] and 10000 nM in data set [5].
For the molecule `COc1ccc(OCC2c3ccc(OC)cc3CC(=O)N2CCc2c[nH]c3ccccc23)cc1` (stereo not given), the %max in data set [1] and in data set [3] was 85% each time. The Activity entry in data set [2] and in data set [4] was “Not Active” in each case.
Take `COc1ccc(OCC2c3sccc3CCN2C(=O)c2ccc(Cl)s2)cc1` (stereo not given): the %max in data set [1] stood at 400%; in data set [3], 290%. Also, the Activity result in data set [2] and in data set [4] was “Not Active” in each case. The 50% effective concentration (EC50) in data set [6] and in data set [5] was 5010 nM in each case.
Take `CCCN1C(=O)Cc2cc(OC)ccc2C1COc1ccc(OC)cc1` (stereo not given): the %max turned out to be 94% in data set [1] and 97% in data set [3]. In addition, the Activity entry in data set [2] and in data set [4] was “Not Active” each time.
Consider `COc1ccc(OCC2c3ccccc3CCN2C(=O)c2cccc(Cl)c2)cc1` (stereo not given), for which the %max in data set [1] worked out at 300%; in data set [3] it was 260%. Further, the Activity result in data set [2] and in data set [4] was “Not Active” in each case. Further, the EC50 in data set [6] is 6310 nM; in data set [5], 7940 nM.
Take `COc1ccc(OCC2c3cccn3CC(=S)N2Cc2cccc(C(F)(F)F)c2)cc1` (stereo not given): the values for the %max in data set [1] and in data set [3] were 110% and 120%, respectively. The Activity result in data set [2] and in data set [4] was “Not Active” in each case.
With `COc1ccc(OCC2c3ccc(OC(C)C)cc3CC(=O)N2Cc2cccc(F)c2)cc1` (stereo not given), the %max in data set [1] was found to be 330%; in data set [3] it was 320%. Moreover, the Activity in data set [2] and in data set [4] was 130% throughout. For the same molecule, the EC50 is 1000 nM in data set [6] and 2000 nM in data set [5].
Consider `COCCOCCN1C(=O)Cc2cc(OC)ccc2C1COc1ccc(OC)cc1` (stereo not given), for which the results for the %max in data set [1] and in data set [3] were 100% and 98%, respectively. Besides, the Activity entry in data set [2] and in data set [4] was “Not Active” throughout.
As for `COc1ccc(OCC2c3ccc(OC)cc3CC(=O)N2CCCN(C)C)cc1` (stereo not given), the %max in data set [1] was 96%; in data set [3], 110%. The Activity entry in data set [2] and in data set [4] was “Not Active” each time.
Regarding `COc1ccc(OCC2c3ccc(OC(C)C)cc3CCN2C(=O)c2cccc(C(F)(F)F)c2)cc1` (stereo not given), the Activity entry in data set [2] and in data set [4] was “Not Active” throughout. Moreover, the EC50 in data set [6] is 1580 nM; in data set [5], 2510 nM.
As to `COc1ccc(OCC2c3cc(OC)c(OC)cc3CCN2C(=O)c2cccc(Cl)c2)s1` (stereo not given), the %max was 110% in data set [1] and 100% in data set [3]. The Activity result in data set [2] and in data set [4] was “Not Active” in each case.
As to `COc1cc2c(cc1OC)C(COc1ncccn1)N(C(=O)c1cccc(C(F)(F)F)c1)CC2` (stereo not given), the %max in data set [1] is 95%; in data set [3], 97%. Further, the Activity entry in data set [2] and in data set [4] was “Not Active” throughout.
Regarding `COc1ccc(OCC2c3sc(C)nc3CCN2C(=O)c2cccc(Cl)c2)cc1` (stereo not given), the %max in data set [1] and in data set [3] was 100% throughout. The Activity entry in data set [2] and in data set [4] was “Not Active” throughout.
Turning to `COc1cc2c(cc1OC)C(COc1ccccn1)N(C(=O)c1cccc(C(F)(F)F)c1)CC2` (stereo not given), the results for the %max in data set [1] and in data set [3] were 97% and 96%, respectively. In addition, the Activity result in data set [2] and in data set [4] was “Not Active” throughout.
As to `COc1ccc(OCC2c3ccc(OC(C)C)cc3CCN2C(=O)c2cccc(F)c2)cc1` (stereo not given), the Activity entry in data set [2] and in data set [4] was “Not Active” each time. This molecule also gave an EC50 in data set [5] of 7940 nM.
As for `COc1cc2c(cc1OC)C(COc1cccnc1)N(C(=O)c1cccc(C(F)(F)F)c1)CC2` (stereo not given), the figures for the %max in data set [1] and in data set [3] were 88% and 90%, respectively. Moreover, the Activity entry in data set [2] and in data set [4] was “Not Active” throughout.
On to `COc1ccc(OCC2c3cc(OC)c(OC)cc3CCN2C(=O)c2cccc(C(F)(F)F)c2)cc1` (stereo not given), for which the Activity entry in data set [2] and in data set [4] was “Not Active” each time.
Regarding `COc1cc2c(cc1OC)C(CO)N(C(=O)c1cccc(C(F)(F)F)c1)CC2` (stereo not given), the %max came to 95% in data set [1] and 98% in data set [3]. The Activity result in data set [2] and in data set [4] was “Not Active” throughout.
In the case of `COc1cc2c(cc1OC)C(COC1CCOCC1)N(C(=O)c1cccc(C(F)(F)F)c1)CC2` (stereo not given), the %max in data set [1] is 95%; in data set [3], 100%. Besides, the Activity result in data set [2] and in data set [4] was “Not Active” throughout.
As for `COc1ccc(OCC2c3ccc(OCC(C)C)cc3CCN2C(=O)c2cccc(Cl)c2)cc1` (stereo not given), the Activity entry in data set [2] and in data set [4] was “Not Active” in each case. Also, the results for the half-maximal effective concentration (EC50) in data set [6] and in data set [5] were 1000 nM and 1260 nM, respectively.
`COc1ccc(OCC2c3ccsc3CCN2C(=S)c2cccc(Cl)c2)cc1` (stereo not given): the values for the %max in data set [1] and in data set [3] were 94% and 97%, respectively. In addition, the Activity result in data set [2] and in data set [4] was “Not Active” throughout.
